Values after ≈ are worked out from the molar mass of the structure shown.

Experiment [1] has as its system Staphylococcus aureus. Put plainly: Antibacterial activity against methicillin-susceptible Staphylococcus aureus ATCC 25923 at 5 ug after 18 to 20 hrs by CLSI disk diffusion assay. The format is functional. The following applies: read-out: DIZ. The method in brief: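 Mueller-Hinton agar, 4 mm deep, swabbed with PBS-diluted overnight TSB culture (~10^8 CFU/mL). Paper disk (6 mm) loaded with compound in DMSO, incubated 37 °C in ambient air. Complete inhibition zone diameter read from plate back with callipers; 6 mm means no inhibition. At least three independent experiments, mean with standard error.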
On the technique in general: A growth-free zone around the sample is the usual read-out of agar diffusion tests.

For experiment [2], the system named is Staphylococcus aureus. Put plainly: Antibacterial activity against methicillin-susceptible Staphylococcus aureus ATCC 29213 after 20 hrs by CLSI microdilution assay. As to conditions: ATCC 29213, 20 h. The format is functional. In general terms: Broth dilution looks for growth in wells or tubes with falling amounts of substance.
The test system of experiment [3] is Staphylococcus aureus. The experiment in a line: Bactericidal activity against methicillin-susceptible Staphylococcus aureus ATCC 29213 preincubated for 20 hrs followed by agar plating and measured after 18 to 20 hrs. The format is functional. The method in brief:
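Broth microdilution per CLSI guideline. Compounds diluted 2-fold in MHB from 100 mM DMSO stocks. Inoculum ~10^5 CFU/mL final, from overnight TSB culture diluted in PBS. Plates incubated at 37 °C. Wells without growth by optical density spread on TSA and incubated at 37 °C. MBC is the lowest concentration giving no colonies. At least triplicate.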

In experiment [4] the test system is Staphylococcus aureus. Put plainly: Synergistic antibacterial activity against methicillin-susceptible Staphylococcus aureus ATCC 29213 assessed as fractional inhibitory concentration index in presence of sulfamethoxazole after 18 hrs by broth microdilution-based checkerboard titration assay. It counts as functional.
Experiment [5] concerns Staphylococcus aureus. The experiment in a line: Bactericidal activity against methicillin-resistant Staphylococcus aureus USA300 preincubated for 20 hrs followed by agar plating and measured after 18 to 20 hrs. It counts as functional. The method in brief: (§1)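 MBC taken from broth microdilution (final about 10^5 CFU/mL, Mueller-Hinton broth, 37 °C for 20 h). Clear wells (basal optical density) were spread on TSA plates and incubated at 37 °C for 18–20 h. The lowest concentration giving no colonies is reported. At least triplicate.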

Experiment [6] has as its system Staphylococcus aureus. Put plainly: Synergistic antibacterial activity against hospital-associated methicillin-resistant Staphylococcus aureus COL in presence of sulfamethoxazole after 20 hrs by broth microdilution-based checkerboard titration assay. It counts as functional.
In experiment [7] the test system is Staphylococcus aureus. Put plainly: Antibacterial activity against methicillin-resistant Staphylococcus aureus USA300 at 5 ug after 18 to 20 hrs by CLSI disk diffusion assay. It counts as functional. As to conditions: read-out: DIZ. The essentials:
(§2)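 Disk diffusion on 4 mm Mueller-Hinton agar swabbed with about 10^8 CFU/mL suspension in PBS; 6 mm paper disk loaded with 5 µg compound in DMSO; 37 °C ambient air for 18–20 h; diameter of the complete inhibition zone measured in mm with callipers from the plate back; at least three independent experiments, mean with standard error; 6 mm means no inhibition.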

Experiment [8] concerns Staphylococcus aureus. The experiment in a line: Antibacterial activity against hospital-associated methicillin-resistant Staphylococcus aureus COL at 5 ug after 18 to 20 hrs by CLSI disk diffusion assay. The format is functional. The following applies: read-out: DIZ. The essentials:
as §2

For experiment [9], the system named is Staphylococcus aureus. Put plainly: Antibacterial activity against hospital-associated methicillin-resistant Staphylococcus aureus COL after 20 hrs by CLSI microdilution assay. The format is functional.
For experiment [10], the system named is Staphylococcus aureus. Put plainly: Potentiation of sulfamethoxazole-mediated antibacterial activity against methicillin-susceptible Staphylococcus aureus ATCC 29213 assessed as sulfamethoxazole MIC after 20 hrs by CLSI microdilution assay (reference value: 100 microg/ml). It counts as functional. As to conditions: ATCC 29213, 20 h.
Experiment [11] relates to Staphylococcus aureus. Put plainly: Potentiation of sulfamethoxazole-mediated antibacterial activity against hospital-associated methicillin-resistant Staphylococcus aureus COL assessed as sulfamethoxazole MIC after 20 hrs by CLSI microdilution assay (reference value: 200 microg/ml). The format is functional.
Experiment [12] has as its system Staphylococcus aureus. The experiment in a line: Synergistic antibacterial activity against hospital-associated methicillin-resistant Staphylococcus aureus COL assessed as fractional inhibitory concentration index in presence of sulfamethoxazole after 18 hrs by broth microdilution-based checkerboard titration assay. The format is functional.
For experiment [13], the system named is Staphylococcus aureus. Put plainly: Antibacterial activity against methicillin-resistant Staphylococcus aureus USA300 after 20 hrs by CLSI microdilution assay. It counts as functional. The following applies: USA300, 20 h.
Experiment [14] deals with Staphylococcus aureus. Put plainly: Synergistic antibacterial activity against methicillin-resistant Staphylococcus aureus USA300 assessed as fractional inhibitory concentration index in presence of sulfamethoxazole after 18 hrs by broth microdilution-based checkerboard titration assay. The format is functional.
The subject of experiment [15] is Staphylococcus aureus. The experiment in a line: Bactericidal activity against hospital-associated methicillin-resistant Staphylococcus aureus COL preincubated for 20 hrs followed by agar plating and measured after 18 to 20 hrs. It counts as functional. The essentials: as §1
Experiment [16] concerns Staphylococcus aureus. The experiment in a line: Synergistic antibacterial activity against methicillin-susceptible Staphylococcus aureus ATCC 29213 in presence of sulfamethoxazole after 20 hrs by broth microdilution-based checkerboard titration assay. It counts as functional.
The test system of experiment [17] is A549. The experiment in a line: Cytotoxicity against human A549 cells after 24 to 48 hrs by fluorescence-based assay. It counts as cell-based. The essentials: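 A549 cells, ~10^4 per well in DMEM, given 2-fold serial dilutions of compound (DMSO stock diluted in DMEM). Incubated at 37 °C, 5% CO2. PrestoBlue added for 1 h, then fluorescence read at excitation 535 nm and emission 610 nm as a measure of viable cells.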

Experiment [18] deals with Staphylococcus aureus. Put plainly: Potentiation of sulfamethoxazole-mediated antibacterial activity against methicillin-resistant Staphylococcus aureus USA300 assessed as sulfamethoxazole MIC after 20 hrs by CLSI microdilution assay (reference value: 100 microg/ml). The format is functional. The following applies: USA300, 20 h.
The test system of experiment [19] is Staphylococcus aureus. Put plainly: Synergistic antibacterial activity against methicillin-resistant Staphylococcus aureus USA300 in presence of sulfamethoxazole after 20 hrs by broth microdilution-based checkerboard titration assay. The format is functional.

As for `COc1cc(Cc2cnc(N)nc2N)cc(Cl)c1OC`, the zone of inhibition at 5 µg/disc in [1] stood at 15.1 mm; in [7], 18.1 mm; in experiment [8] it was 6 mm. The MIC in experiment [2] came out at 1.25 µg/mL (≈ 4.24 µM); in experiment [9], 5 µg/mL (≈ 17 µM); in [10], 6.25 µg/mL; in experiment [11], 12.5 µg/mL; in [13], 2.5 µg/mL (≈ 8.48 µM); in experiment [18], 6.25 µg/mL. For the same molecule, the values for the MBC in [3], in experiment [5] and in [15] were 1.25 µg/mL (≈ 4.24 µM), 2.5 µg/mL (≈ 8.48 µM) and 10 µg/mL (≈ 33.9 µM), respectively. Besides, the “fractional inhibitory concentration index (FICI)” value in [4], in experiment [12] and in experiment [14] was 0.12 in each case. For the same molecule, the FIC in experiment [6], in [16] and in experiment [19] was 0.06 in each case. Besides, the IC50 in experiment [17] was determined as 467 µM.
`COc1cc(Cc2cnc(N)nc2N)cc(Br)c1OC`: the figures for the zone of inhibition at 5 µg/disc in [1], in [7] and in experiment [8] were 17.4 mm, 20.4 mm and 6 mm, respectively. In addition, the MIC in experiment [2] is 1.25 µg/mL (≈ 3.69 µM); in experiment [9], 5 µg/mL (≈ 14.7 µM); in experiment [10] it was 6.25 µg/mL; in experiment [11] it was 12.5 µg/mL; in [13], 1.25 µg/mL (≈ 3.69 µM); in experiment [18], 6.25 µg/mL. For the same molecule, the MBC in experiment [3] was 1.25 µg/mL (≈ 3.69 µM); in [5] it was 1.25 µg/mL (≈ 3.69 µM); in experiment [15], 5 µg/mL (≈ 14.7 µM). For the same molecule, the “fractional inhibitory concentration index (FICI)” value in experiment [4] was determined as 0.12; in [12], 0.12; in [14] it was 0.18. In addition, the FIC in [6], in [16] and in experiment [19] was 0.06 each time. Further, in experiment [17], the IC50 was 321 µM.
Turning to `COc1cc(Cc2cnc(N)nc2N)cc(I)c1OC`, the zone of inhibition at 5 µg/disc in experiment [1] worked out at 21 mm; in experiment [7], 22.8 mm; in [8], 6 mm. For the same molecule, the MIC in [2] was determined as 1.25 µg/mL (≈ 3.24 µM); in [9], 2.5 µg/mL (≈ 6.47 µM); in experiment [10] it was 3.13 µg/mL; in experiment [11], 12.5 µg/mL; in experiment [13] it was 1.25 µg/mL (≈ 3.24 µM); in experiment [18], 6.25 µg/mL. In addition, the MBC came to 1.25 µg/mL (≈ 3.24 µM) in experiment [3], 1.25 µg/mL (≈ 3.24 µM) in [5] and 5 µg/mL (≈ 12.9 µM) in experiment [15]. The “fractional inhibitory concentration index (FICI)” value worked out at 0.09 in experiment [4], 0.12 in [12] and 0.12 in experiment [14]. Besides, the results for the FIC in experiment [6], in [16] and in experiment [19] were 0.06, 0.03 and 0.06, respectively. Also, the midpoint of inhibition in [17], the IC50, lay at 266 µM.

Broadly, the MIC is the lowest concentration that inhibits growth of the organism. Broadly, the MBC is the lowest tested concentration that kills the bacteria rather than only halting them. Low readings indicate more potent killing, high ones less potent killing. By IC50 is commonly meant the concentration that inhibits the measured activity by half.

(Values after ChEMBL document CHEMBL4270522, “Halogenated trimethoprim derivatives as multidrug-resistant Staphylococcus aureus therapeutics” (Bioorg Med Chem, 2018).)
